Reference: ChEMBL document CHEMBL4184148 (Bioorg Med Chem Lett, 2017)

What was measured:
[1] = target: ALK tyrosine kinase receptor (Homo sapiens) (UniProt Q9UM73); assay: Binding affinity to wild-type human partial length ALK (I1088 to E1409 residues) expressed in HEK293 cells at 1 uM by Kinomescan method relative to control; assay type: cell-based
[2] = target: Cyclin-dependent kinase 4/cyclin D1 (Homo sapiens) (UniProt P11802+P24385); assay: Binding affinity to wild-type human full length CDK4/cyclinD1 (M1 to E303 residues) expressed in HEK293 cells at 1 uM by Kinomescan method relative to control; assay type: cell-based
[3] = target: Casein kinase II subunit alpha' (Homo sapiens) (UniProt P19784); assay: Binding affinity to wild-type human full length CSNK2A2 (M1 to R350 residues) expressed in HEK293 cells at 1 uM by Kinomescan method relative to control; assay type: cell-based
Procedure, shortened: (§1)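 Run as one kinome-wide competition binding panel with each compound at a single fixed concentration. Results were plotted as a kinome-wide selectivity map.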

[4] = target: Dual specificity tyrosine-phosphorylation-regulated kinase 1A (Homo sapiens) (UniProt Q13627); assay: Binding affinity to wild-type human partial length DYRK1A (H129 to S509 residues) expressed in HEK293 cells at 1 uM by Kinomescan method relative to control; assay type: cell-based
[5] = target: Ephrin type-A receptor 3 (Homo sapiens) (UniProt P29320); assay: Binding affinity to wild-type human partial length EPHA3 (D604 to K889 residues) expressed in Escherichia coli BL21 at 1 uM by Kinomescan method relative to control
[6] = target: Ephrin type-A receptor 5 (Homo sapiens) (UniProt P54756); assay: Binding affinity to wild-type human partial length EPHA5 (T627 to V930 residues) expressed in Escherichia coli BL21 at 1 uM by Kinomescan method relative to control
[7] = target: Ephrin type-B receptor 2 (Homo sapiens) (UniProt P29323); assay: Binding affinity to wild-type human partial length EPHB2 (I597 to L902 residues) expressed in Escherichia coli BL21 at 1 uM by Kinomescan method relative to control
[8] = target: Mitogen-activated protein kinase 15 (Homo sapiens) (UniProt Q8TD08); assay: Binding affinity to wild-type human partial length ERK8 (M1 to P437 residues) expressed in Escherichia coli BL21 at 1 uM by Kinomescan method relative to control
[9] = target: G protein-coupled receptor kinase 4 (Homo sapiens) (UniProt P32298); assay: Binding affinity to wild-type human full length GRK4 (M1 to C578 residues) expressed in Escherichia coli BL21 at 1 uM by Kinomescan method relative to control; procedure, shortened: as §1
[10] = target: Homeodomain-interacting protein kinase 4 (Homo sapiens) (UniProt Q8NE63); assay: Binding affinity to wild-type human partial length HIPK4 (M1 to V384 residues) expressed in Escherichia coli BL21 at 1 uM by Kinomescan method relative to control
[11] = target: Inhibitor of nuclear factor kappa-B kinase subunit alpha (Homo sapiens) (UniProt O15111); assay: Binding affinity to wild-type human full length IKK-alpha (M1 to E745 residues) expressed in HEK293 cells at 1 uM by Kinomescan method relative to control; assay type: cell-based; procedure, shortened: as §1
[12] = target: Interleukin-1 receptor-associated kinase 3 (Homo sapiens) (UniProt Q9Y616); assay: Binding affinity to wild-type human partial length IRAK3 (V147 to E596 residues) expressed in Escherichia coli BL21 at 1 uM by Kinomescan method relative to control
[13] = target: Tyrosine-protein kinase JAK1 (Homo sapiens) (UniProt P23458); assay: Binding affinity to wild-type human partial length JAK1 JH1 catalytic domain (V856 to K1154 residues) expressed in Escherichia coli BL21 at 1 uM by Kinomescan method relative to control
[14] = system: Mast/stem cell growth factor receptor Kit (Homo sapiens), P10721 [D816H]; assay: Binding affinity to human partial length KIT D816H mutant (I571 to D952 residues) expressed in HEK293 cells at 1 uM by Kinomescan method relative to control; assay type: cell-based
[15] = target: Mitogen-activated protein kinase kinase kinase kinase 4 (Homo sapiens) (UniProt O95819); assay: Binding affinity to wild-type human partial length MAP4K4 (M1 to R310 residues) expressed in Escherichia coli BL21 at 1 uM by Kinomescan method relative to control
[16] = target: Serine/threonine-protein kinase 26 (Homo sapiens) (UniProt Q9P289); assay: Binding affinity to wild-type human full length MST4 (M1 to P416 residues) expressed in HEK293 cells at 1 uM by Kinomescan method relative to control; assay type: cell-based; procedure, shortened: as §1
[17] = system: Phosphatidylinositol 4,5-bisphosphate 3-kinase catalytic subunit alpha isoform (Homo sapiens), P42336 [E545A]; assay: Binding affinity to human partial length PIK3CA E545A mutant (R108 to N1068 residues) expressed in HEK293 cells at 1 uM by Kinomescan method relative to control; assay type: cell-based
[18] = target: cAMP-dependent protein kinase catalytic subunit beta (Homo sapiens) (UniProt P22694); assay: Binding affinity to wild-type human full length PKAC-beta (M1 to F351 residues) expressed in Escherichia coli BL21 at 1 uM by Kinomescan method relative to control
Procedure, shortened: (§2)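 Kinome-wide competition binding panel run by an outside provider, with each compound tested at a single concentration. Activity is read against the kinase panel.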

[19] = target: Protein kinase C delta type (Homo sapiens) (UniProt Q05655); assay: Binding affinity to wild-type human partial length PRKCD (Q328 to D676 residues) expressed in Escherichia coli BL21 at 1 uM by Kinomescan method relative to control
[20] = target: Protein kinase C eta type (Homo sapiens) (UniProt P24723); assay: Binding affinity to wild-type human partial length PRKCH (S324 to P683 residues) expressed in Escherichia coli BL21 at 1 uM by Kinomescan method relative to control
[21] = target: Protein-tyrosine kinase 2-beta (Homo sapiens) (UniProt Q14289); assay: Binding affinity to wild-type human full length PYK2 (M1 to E967 residues) expressed in Escherichia coli BL21 at 1 uM by Kinomescan method relative to control; procedure, shortened: as §2
[22] = target: RAF proto-oncogene serine/threonine-protein kinase (Homo sapiens) (UniProt P04049); assay: Binding affinity to wild-type human partial length RAF1 (I330 to T640 residues) expressed in Escherichia coli BL21 at 1 uM by Kinomescan method relative to control
[23] = target: Receptor-interacting serine/threonine-protein kinase 2 (Homo sapiens) (UniProt O43353); assay: Binding affinity to wild-type human partial length RIPK2 (M1 to K310 residues) expressed in Escherichia coli BL21 at 1 uM by Kinomescan method relative to control
[24] = target: Ribosomal protein S6 kinase alpha-2 (Homo sapiens) (UniProt Q15349); assay: Binding affinity to wild-type human partial length N-terminal RSK2 kinase domain 1 (M1 to D394 residues) expressed in HEK293 cells at 1 uM by Kinomescan method relative to control; assay type: cell-based
[25] = target: Serine/threonine-protein kinase TAO3 (Homo sapiens) (UniProt Q9H2K8); assay: Binding affinity to wild-type human partial length TAOK3 (M1 to T316 residues) expressed in HEK293 cells at 1 uM by Kinomescan method relative to control; assay type: cell-based

Row | Compound | Activity [1] [%] | Activity [2] [%] | Activity [3] [%] | Activity [4] [%] | Activity [5] [%] | Activity [6] [%] | Activity [7] [%] | Activity [8] [%] | Activity [9] [%] | Activity [10] [%] | Activity [11] [%] | Activity [12] [%] | Activity [13] [%] | Activity [14] [%] | Activity [15] [%] | Activity [16] [%] | Activity [17] [%] | Activity [18] [%] | Activity [19] [%] | Activity [20] [%] | further results
1 | CCC(=O)Nc1ccc(C(=O)Nc2ccc(Nc3ncc4c(n3)N(C)c3ccc(C)cc3C(=O)N4C)cc2)cc1 | 83 | 100 | 83 | 73 | 99 | 94 | 93 | 94 | 100 | 95 | 99 | 89 | 86 | 72 | 95 | 98 | 93 | 100 | 84 | 100 | Activity [21]: 95%; Activity [22]: 96%; Activity [23]: 98%; Activity [24]: 66%; Activity [25]: 92%
2 | C=CC(=O)Nc1ccc(C(=O)Nc2ccc(Nc3ncc4c(n3)N(C)c3ccc(C)cc3C(=O)N4C)cc2)cc1 | 100 | 94 | 100 | 96 | 100 | 100 | 96 | 96 | 97 | 95 | 100 | 98 | 96 | 83 | 98 | 100 | 78 | 100 | 97 | 100 | Activity [21]: 97%; Activity [22]: 88%; Activity [23]: 89%; Activity [24]: 82%; Activity [25]: 95%
